Our source for the IC50 and Ratio values is ChEMBL document CHEMBL1132256, “Structure-activity relationships for substituted bis(acridine-4-carboxamides): a new class of anticancer agents” (J Med Chem, 1999).

In test [1] the test system is Lewis lung carcinoma cell line. Briefly: Inhibitory activity of tested against Murine Lewis lung carcinoma. The conditions noted are these: Mus musculus. In kind it is functional, cell-based. The method in brief:
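Lewis lung carcinoma (LLTC) cells at 10^3 cells/well, 4-day continuous drug exposure, growth read by sulforhodamine assay. IC50 (nM) = concentration giving 50% of control cell number. Duplicate independent assays, CV ca. 25%.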

The subject of test [2] is Jurkat. As to the kind of experiment: Concentration required to inhibit 50% growth of human Jurkat cells. The test is classed as functional, cell-based. The method in brief:
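Jurkat leukemia (JLC) cells seeded at 3.75 × 10^3 cells/well and exposed to drug for 4 days; growth measured by sulforhodamine assay. IC50 = drug concentration (nM) reducing cell number to 50% of control cultures. Independent assays in duplicate, coefficients of variation ca. 25%.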

The test system of test [3] is Jurkat. Briefly: Ratio of inhibitory activity against doxorubicin resistant jurkat cells to inhibitory activity against wild type human jurkat cells. In kind it is functional. A digest of the protocol: (§1)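 Wild-type Jurkat (JLC) and its amsacrine-resistant (JLA) or doxorubicin-resistant (JLD) sublines each seeded at 3.75 × 10^3 cells/well, 4 days with drug, sulforhodamine read-out. IC50 (nM) for 50% of control cell number; ratio = resistant-line IC50 divided by JLC IC50. Duplicate assays, CV ca. 25%.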

Another test relates to P388. Briefly: Inhibitory activity against Murine […]. The test is classed as functional, cell-based. The conditions noted are these: Mus musculus. A digest of the protocol:
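Murine P388 leukemia cells seeded at 4.5 × 10^3 cells/well, cultured 3 days with drug; growth measured by [3H]TdR uptake. IC50 = drug concentration (nM) reducing cell number to 50% of controls. Independent assays in duplicate, CV ca. 25%.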

In test [4] the test system is Jurkat. Briefly: Ratio of inhibitory activity against amsacrine resistant jurkat cells to inhibitory activity against wild type human jurkat cells. The test is classed as functional. The method in brief:
as §1

With `CN(CCCNC(=O)c1ccc(Cl)c2cc3ccccc3nc12)CCCNC(=O)c1ccc(Cl)c2cc3ccccc3nc12`, the IC50 in test [1] amounted to 42 nM; in the test on Jurkat [2], 127 nM; in the test with P388, 400 nM. Besides, the Ratio in the test with Jurkat [3] amounted to 1; in the test on Jurkat [4], 0.6.

Consider `CN(CCCNC(=O)c1cccc2cc3cc(Cl)ccc3nc12)CCCNC(=O)c1cccc2cc3cc(Cl)ccc3nc12`, for which the IC50 in test [1] turned out to be 46 nM; with Jurkat [2], 136 nM; in the test on P388, 170 nM. Further, the Ratio with Jurkat [3] stood at 0.9; in the test with Jurkat [4], 0.8.

In the case of `CN(CCCNC(=O)c1cccc2cc3cc(F)ccc3nc12)CCCNC(=O)c1cccc2cc3cc(F)ccc3nc12`, the IC50 in test [1] was determined as 32 nM; with Jurkat [2], 96 nM; in the test with P388, 140 nM. For the same compound, the Ratio in the test on Jurkat [3] is on record as 0.8; with Jurkat [4] it was 0.6.

Take `COc1cc(NS(C)(=O)=O)ccc1Nc1c2ccccc2nc2ccccc12` [AMSACRINE]: the IC50 in test [1] is 12 nM. The Ratio in the test on Jurkat [3] is 74; with Jurkat [4] it was 85.

As for `Cc1cccc2cc3c(Cl)ccc(C(=O)NCCCN(C)CCCNC(=O)c4ccc(Cl)c5cc6cccc(C)c6nc45)c3nc12`, the concentration for half-maximal inhibition (IC50) in test [1] came out at 6 nM; with Jurkat [2] it was 12 nM; in the test with P388, 48 nM. The results for the Ratio with Jurkat [3] and with Jurkat [4] were 0.6 and 0.3, respectively.

For the compound `COc1cccc2c1C(=O)c1c(O)c3c(c(O)c1C2=O)C[C@@](O)(C(=O)CO)C[C@@H]3O[C@H]1C[C@H](N)[C@H](O)[C@H](C)O1` [DOXORUBICIN], the results for the half-maximal inhibitory concentration (IC50) (in test [1]; in the test on P388) were 22 nM and 31 nM, respectively. Besides, the Ratio in the test with Jurkat [3] is given as 13; with Jurkat [4], 4.4.

With `CN(CCCNC(=O)c1cc(Cl)cc2cc3ccccc3nc12)CCCNC(=O)c1cc(Cl)cc2cc3ccccc3nc12`, the half-maximal inhibitory concentration (IC50) turned out to be 5.9 nM in test [1], 46 nM in the test on Jurkat [2] and 113 nM in the test with P388. Moreover, the values for the Ratio in the test with Jurkat [3] and with Jurkat [4] were 0.9 and 0.7, respectively.

With `CN(CCCNC(=O)c1cccc2cc3cc(N(C)C)ccc3nc12)CCCNC(=O)c1cccc2cc3cc(N(C)C)ccc3nc12`, the half-inhibitory concentration (IC50) in test [1] amounted to 183 nM; in the test with Jurkat [2], 760 nM; with P388, 970 nM. The Ratio with Jurkat [3] stood at 0.9; with Jurkat [4], 1.

Consider `CC(C)c1cccc2cc3cccc(C(=O)NCCCN(C)CCCNC(=O)c4cccc5cc6cccc(C(C)C)c6nc45)c3nc12`, for which the IC50 was 1050 nM in test [1], 2080 nM in the test with Jurkat [2] and 2760 nM in the test on P388. Also, the results for the Ratio in the test on Jurkat [3] and with Jurkat [4] were 1.1 and 0.9, respectively.

Take `CC(C)c1ccc2nc3c(C(=O)NCCCN(C)CCCNC(=O)c4cccc5cc6cc(C(C)C)ccc6nc45)cccc3cc2c1`: the half-inhibitory concentration (IC50) in test [1] is 2080 nM; in the test on Jurkat [2], 2080 nM; in the test on P388, 1450 nM. For the same compound, the Ratio with Jurkat [3] and in the test on Jurkat [4] was 1.1 in each case.

For `Cc1cc(C)c2nc3c(C(=O)NCCCN(C)CCCNC(=O)c4cccc5cc6cc(C)cc(C)c6nc45)cccc3cc2c1`, the results for the IC50 (in test [1]; with Jurkat [2]; with P388) were 20 nM, 105 nM and 210 nM, respectively. Moreover, the results for the Ratio in the test on Jurkat [3] and in the test with Jurkat [4] were 0.8 and 0.5, respectively.

Turning to `CN(CCCNC(=O)c1cccc2cc3cc(Br)ccc3nc12)CCCNC(=O)c1cccc2cc3cc(Br)ccc3nc12`, the concentration for half-maximal inhibition (IC50) in test [1] worked out at 35 nM; in the test with Jurkat [2], 226 nM; in the test with P388, 225 nM. Besides, the Ratio came out at 0.9 in the test with Jurkat [3] and 0.7 in the test with Jurkat [4].

Take `CN(CCCNC(=O)c1cccc2cc3ccc(Br)cc3nc12)CCCNC(=O)c1cccc2cc3ccc(Br)cc3nc12`: the IC50 in test [1] is 18 nM; in the test with Jurkat [2], 58 nM; with P388 it was 49 nM. For the same compound, the Ratio with Jurkat [3] worked out at 0.9; with Jurkat [4], 0.6.

A word on the IC50: it is the concentration that gives 50% inhibition.
